{"source": "ChEMBL document CHEMBL2390921", "about": "“A novel benzazepinone sodium channel blocker with oral efficacy in a rat model of neuropathic pain” (Bioorg Med Chem Lett, 2013)", "key": {"[1]": {"test_system": "Rattus norvegicus", "assay": "Neurotoxicity in rat assessed as motor impairment at 30 to 100 mg/kg, po after 2 to 4 hrs by rotarod test", "format": "toxicity, organism-based", "parameters": "route oral", "conditions": "in vivo", "how_it_was_run": "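Rats were trained on a rotarod for 3 min at 10 rpm, then given a single oral dose of test agent or vehicle and tested at 2 and 4 h post-dose. During testing the rod ran at 10 rpm for 60 s, then accelerated to 60 rpm. Time to fall after the start of acceleration was recorded. Impairment was defined as >20% reduction in latency.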"}, "[2]": {"test_system": "Rattus norvegicus", "assay": "Analgesic activity in po dosed rat spinal nerve ligation neuropathic pain model assessed as reversal of allodynia measured after 4 hrs", "format": "functional, organism-based", "how_it_was_run": "(§1)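 Rat spinal nerve ligation model. Seven days after surgery, rats received a single oral dose (3, 10 or 30 mg/kg) of test agent or vehicle. Tactile allodynia was scored at 2, 4, 8 and 24 h post-dose with calibrated von Frey filaments using an up-down paradigm. Threshold is the force giving a 50% withdrawal rate. %MPE = (post-compound − post-SNL)/(pre-SNL − post-SNL) × 100, where 100% is full reversal.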"}, "[3]": {"test_system": "Rattus norvegicus", "assay": "Analgesic activity in po dosed rat spinal nerve ligation neuropathic pain model assessed as reversal of allodynia measured at 2 to 4 hrs", "format": "functional", "how_it_was_run": "as §1"}, "[4]": {"test_system": "Rattus norvegicus", "assay": "Analgesic activity in rat spinal nerve ligation neuropathic pain model assessed as reversal of allodynia at 10 mg/kg, po measured at 24 hrs relative to control", "format": "functional", "how_it_was_run": "as §1"}, "[5]": {"test_system": "Rattus norvegicus", "assay": "Analgesic activity in rat spinal nerve ligation neuropathic pain model assessed as reversal of allodynia at 3 mg/kg, po measured at 24 hrs relative to control", "format": "functional", "how_it_was_run": "as §1"}, "[6]": {"test_system": "Rattus norvegicus", "assay": "Analgesic activity in rat spinal nerve ligation neuropathic pain model assessed as reversal of allodynia at 30 mg/kg, po measured at 8 hrs relative to control", "format": "functional", "how_it_was_run": "as §1"}, "[7]": {"test_system": "Rattus norvegicus", "assay": "Analgesic activity in rat spinal nerve ligation neuropathic pain model assessed as reversal of allodynia at 10 mg/kg, po measured at 8 hrs relative to control", "format": "functional", "how_it_was_run": "as §1"}, "[8]": {"test_system": "Rattus norvegicus", "assay": "Analgesic activity in rat spinal nerve ligation neuropathic pain model assessed as reversal of allodynia at 3 mg/kg, po measured at 8 hrs relative to control", "format": "functional", "how_it_was_run": "as §1"}, "[9]": {"test_system": "Rattus norvegicus", "assay": "Analgesic activity in rat spinal nerve ligation neuropathic pain model assessed as reversal of allodynia at 30 mg/kg, po measured at 4 hrs relative to control", "format": "functional", "how_it_was_run": "as §1"}, "[10]": {"test_system": "Rattus norvegicus", "assay": "Analgesic activity in rat spinal nerve ligation neuropathic pain model assessed as reversal of allodynia at 10 mg/kg, po measured at 4 hrs relative to control", "format": "functional", "how_it_was_run": "as §1"}, "[11]": {"test_system": "Rattus norvegicus", "assay": "Analgesic activity in rat spinal nerve ligation neuropathic pain model assessed as reversal of allodynia at 3 mg/kg, po measured at 4 hrs relative to control", "format": "functional", "how_it_was_run": "as §1"}, "[12]": {"test_system": "Rattus norvegicus", "assay": "Analgesic activity in rat spinal nerve ligation neuropathic pain model assessed as reversal of allodynia at 10 mg/kg, po measured at 2 hrs relative to control", "format": "functional", "how_it_was_run": "as §1"}, "[13]": {"test_system": "Rattus norvegicus", "assay": "Analgesic activity in rat spinal nerve ligation neuropathic pain model assessed as reversal of allodynia at 30 mg/kg, po measured at 2 hrs relative to control", "format": "functional", "how_it_was_run": "as §1"}, "[14]": {"test_system": "Rattus norvegicus", "assay": "Analgesic activity in rat spinal nerve ligation neuropathic pain model assessed as reversal of allodynia at 3 mg/kg, po measured at 2 hrs relative to control", "format": "functional", "how_it_was_run": "as §1"}, "[15]": {"target": "Mu-type opioid receptor (Homo sapiens) (UniProt P35372)", "sequence (P35372 whole entry)": "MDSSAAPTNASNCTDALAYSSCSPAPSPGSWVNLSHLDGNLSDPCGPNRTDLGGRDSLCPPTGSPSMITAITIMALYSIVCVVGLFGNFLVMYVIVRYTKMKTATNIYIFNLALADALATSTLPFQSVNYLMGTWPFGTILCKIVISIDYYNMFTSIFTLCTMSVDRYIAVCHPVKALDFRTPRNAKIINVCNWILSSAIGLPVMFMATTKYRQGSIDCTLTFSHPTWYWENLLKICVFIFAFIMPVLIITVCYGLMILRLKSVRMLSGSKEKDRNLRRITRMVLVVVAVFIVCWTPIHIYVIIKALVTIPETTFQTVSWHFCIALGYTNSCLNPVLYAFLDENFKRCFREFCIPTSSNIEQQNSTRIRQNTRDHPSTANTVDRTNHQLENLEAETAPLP", "assay": "Binding affinity to mu opioid receptor (unknown origin) at 25 uM relative to control"}, "[16]": {"target": "Kappa-type opioid receptor (Homo sapiens) (UniProt P41145)", "sequence (P41145 whole entry)": "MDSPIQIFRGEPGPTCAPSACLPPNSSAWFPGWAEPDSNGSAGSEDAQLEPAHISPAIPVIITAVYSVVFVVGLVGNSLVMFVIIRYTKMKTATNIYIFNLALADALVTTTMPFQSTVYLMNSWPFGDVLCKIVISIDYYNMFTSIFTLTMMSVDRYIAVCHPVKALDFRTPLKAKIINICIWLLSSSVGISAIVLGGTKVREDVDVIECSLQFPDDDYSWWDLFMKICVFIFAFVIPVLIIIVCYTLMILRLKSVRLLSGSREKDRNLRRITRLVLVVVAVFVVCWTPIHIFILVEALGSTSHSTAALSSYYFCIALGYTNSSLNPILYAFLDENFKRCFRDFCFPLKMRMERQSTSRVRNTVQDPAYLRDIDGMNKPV", "assay": "Binding affinity to kappa opioid receptor (unknown origin) at 25 uM relative to control"}, "[17]": {"target": "Delta-type opioid receptor (Homo sapiens) (UniProt P41143)", "sequence (P41143 whole entry)": "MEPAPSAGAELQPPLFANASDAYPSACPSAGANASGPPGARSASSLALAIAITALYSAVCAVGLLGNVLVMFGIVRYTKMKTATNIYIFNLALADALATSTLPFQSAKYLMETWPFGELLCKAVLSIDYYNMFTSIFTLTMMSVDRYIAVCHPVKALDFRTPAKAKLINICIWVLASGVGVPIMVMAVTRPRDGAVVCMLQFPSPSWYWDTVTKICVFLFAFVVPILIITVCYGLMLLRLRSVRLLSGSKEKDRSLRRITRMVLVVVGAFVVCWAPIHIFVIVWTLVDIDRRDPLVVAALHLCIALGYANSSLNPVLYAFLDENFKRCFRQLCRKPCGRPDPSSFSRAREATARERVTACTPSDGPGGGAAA", "assay": "Binding affinity to delta opioid receptor (unknown origin) at 25 uM relative to control"}, "[18]": {"target": "Cannabinoid receptor 2 (Homo sapiens) (UniProt P34972)", "sequence (P34972 whole entry)": "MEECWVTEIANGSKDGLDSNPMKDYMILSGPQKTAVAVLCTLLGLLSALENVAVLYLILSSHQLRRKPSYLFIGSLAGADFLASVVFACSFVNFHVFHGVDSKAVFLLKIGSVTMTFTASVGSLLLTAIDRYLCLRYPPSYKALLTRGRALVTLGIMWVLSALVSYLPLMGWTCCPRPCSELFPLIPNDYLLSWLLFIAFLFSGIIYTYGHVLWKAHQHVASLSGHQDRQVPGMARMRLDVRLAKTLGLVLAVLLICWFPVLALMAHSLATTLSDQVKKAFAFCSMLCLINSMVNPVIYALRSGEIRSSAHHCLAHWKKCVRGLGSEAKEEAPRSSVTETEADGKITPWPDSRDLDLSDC", "assay": "Binding affinity to CB2 receptor (unknown origin) at 25 uM relative to control"}, "[19]": {"target": "Prostaglandin G/H synthase 1 (Homo sapiens) (UniProt P23219)", "sequence (P23219 whole entry)": "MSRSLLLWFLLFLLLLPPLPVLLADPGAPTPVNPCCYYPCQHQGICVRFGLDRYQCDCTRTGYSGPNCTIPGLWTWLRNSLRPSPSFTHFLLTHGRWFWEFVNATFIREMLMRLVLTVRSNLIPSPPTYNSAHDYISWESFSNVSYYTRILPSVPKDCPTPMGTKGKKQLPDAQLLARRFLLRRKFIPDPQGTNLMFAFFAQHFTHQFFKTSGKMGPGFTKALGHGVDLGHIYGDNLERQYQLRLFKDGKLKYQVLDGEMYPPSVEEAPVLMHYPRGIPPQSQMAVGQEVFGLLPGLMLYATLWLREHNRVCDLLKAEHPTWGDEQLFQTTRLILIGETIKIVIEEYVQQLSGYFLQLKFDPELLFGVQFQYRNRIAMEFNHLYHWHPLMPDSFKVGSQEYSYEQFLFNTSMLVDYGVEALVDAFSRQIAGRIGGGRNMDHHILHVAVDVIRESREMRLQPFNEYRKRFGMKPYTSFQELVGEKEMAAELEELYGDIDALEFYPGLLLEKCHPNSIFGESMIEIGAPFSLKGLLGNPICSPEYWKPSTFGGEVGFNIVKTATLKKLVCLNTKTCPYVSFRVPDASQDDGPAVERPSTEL", "assay": "Binding affinity to COX1 (unknown origin) at 25 uM relative to control"}, "[20]": {"target": "T1, Prostaglandin E2 receptor EP1 subtype (Homo sapiens) (UniProt P34995)", "T1 sequence (whole entry)": "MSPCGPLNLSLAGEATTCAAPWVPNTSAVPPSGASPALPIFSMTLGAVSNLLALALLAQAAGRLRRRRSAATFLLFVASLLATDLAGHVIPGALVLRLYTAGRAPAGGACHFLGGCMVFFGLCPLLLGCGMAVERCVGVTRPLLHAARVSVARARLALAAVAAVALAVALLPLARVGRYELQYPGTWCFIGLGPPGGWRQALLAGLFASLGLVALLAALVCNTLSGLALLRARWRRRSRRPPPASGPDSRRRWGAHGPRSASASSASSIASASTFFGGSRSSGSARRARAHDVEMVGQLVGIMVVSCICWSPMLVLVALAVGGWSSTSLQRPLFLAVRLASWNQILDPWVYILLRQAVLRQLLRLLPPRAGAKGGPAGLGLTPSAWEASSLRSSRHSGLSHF", "assay": "Binding affinity to prostaglandin receptor EP1 (unknown origin) at 25 uM relative to control"}, "[21]": {"target": "T2, Sodium channel protein type 9 subunit alpha (Homo sapiens, UniProt Q15858)", "assay": "Binding affinity to resting state of human NaV1.7 channel by whole-cell patch clamp assay", "how_it_was_run": "(§2)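 Manual whole-cell voltage clamp measuring block of resting and inactivated channel states at room temperature. Data acquired at 50 kHz, filtered at 10 kHz. Bath: 40 mM NaCl, 120 mM NMDG-Cl, 1 mM KCl, 2.7 mM CaCl2, 0.5 mM MgCl2, 10 mM NMDG-HEPES, pH 7.4.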"}, "[22]": {"target": "Sodium channel protein type 10 subunit alpha (Homo sapiens) (UniProt Q9Y5Y9)", "assay": "Binding affinity to inactivated state of NaV1.8 channel (unknown origin) by whole-cell patch clamp assay", "how_it_was_run": "as §2"}, "[23]": {"target": "Sodium channel protein type 5 subunit alpha (Homo sapiens, UniProt Q14524)", "sequence (Q14524 whole entry)": "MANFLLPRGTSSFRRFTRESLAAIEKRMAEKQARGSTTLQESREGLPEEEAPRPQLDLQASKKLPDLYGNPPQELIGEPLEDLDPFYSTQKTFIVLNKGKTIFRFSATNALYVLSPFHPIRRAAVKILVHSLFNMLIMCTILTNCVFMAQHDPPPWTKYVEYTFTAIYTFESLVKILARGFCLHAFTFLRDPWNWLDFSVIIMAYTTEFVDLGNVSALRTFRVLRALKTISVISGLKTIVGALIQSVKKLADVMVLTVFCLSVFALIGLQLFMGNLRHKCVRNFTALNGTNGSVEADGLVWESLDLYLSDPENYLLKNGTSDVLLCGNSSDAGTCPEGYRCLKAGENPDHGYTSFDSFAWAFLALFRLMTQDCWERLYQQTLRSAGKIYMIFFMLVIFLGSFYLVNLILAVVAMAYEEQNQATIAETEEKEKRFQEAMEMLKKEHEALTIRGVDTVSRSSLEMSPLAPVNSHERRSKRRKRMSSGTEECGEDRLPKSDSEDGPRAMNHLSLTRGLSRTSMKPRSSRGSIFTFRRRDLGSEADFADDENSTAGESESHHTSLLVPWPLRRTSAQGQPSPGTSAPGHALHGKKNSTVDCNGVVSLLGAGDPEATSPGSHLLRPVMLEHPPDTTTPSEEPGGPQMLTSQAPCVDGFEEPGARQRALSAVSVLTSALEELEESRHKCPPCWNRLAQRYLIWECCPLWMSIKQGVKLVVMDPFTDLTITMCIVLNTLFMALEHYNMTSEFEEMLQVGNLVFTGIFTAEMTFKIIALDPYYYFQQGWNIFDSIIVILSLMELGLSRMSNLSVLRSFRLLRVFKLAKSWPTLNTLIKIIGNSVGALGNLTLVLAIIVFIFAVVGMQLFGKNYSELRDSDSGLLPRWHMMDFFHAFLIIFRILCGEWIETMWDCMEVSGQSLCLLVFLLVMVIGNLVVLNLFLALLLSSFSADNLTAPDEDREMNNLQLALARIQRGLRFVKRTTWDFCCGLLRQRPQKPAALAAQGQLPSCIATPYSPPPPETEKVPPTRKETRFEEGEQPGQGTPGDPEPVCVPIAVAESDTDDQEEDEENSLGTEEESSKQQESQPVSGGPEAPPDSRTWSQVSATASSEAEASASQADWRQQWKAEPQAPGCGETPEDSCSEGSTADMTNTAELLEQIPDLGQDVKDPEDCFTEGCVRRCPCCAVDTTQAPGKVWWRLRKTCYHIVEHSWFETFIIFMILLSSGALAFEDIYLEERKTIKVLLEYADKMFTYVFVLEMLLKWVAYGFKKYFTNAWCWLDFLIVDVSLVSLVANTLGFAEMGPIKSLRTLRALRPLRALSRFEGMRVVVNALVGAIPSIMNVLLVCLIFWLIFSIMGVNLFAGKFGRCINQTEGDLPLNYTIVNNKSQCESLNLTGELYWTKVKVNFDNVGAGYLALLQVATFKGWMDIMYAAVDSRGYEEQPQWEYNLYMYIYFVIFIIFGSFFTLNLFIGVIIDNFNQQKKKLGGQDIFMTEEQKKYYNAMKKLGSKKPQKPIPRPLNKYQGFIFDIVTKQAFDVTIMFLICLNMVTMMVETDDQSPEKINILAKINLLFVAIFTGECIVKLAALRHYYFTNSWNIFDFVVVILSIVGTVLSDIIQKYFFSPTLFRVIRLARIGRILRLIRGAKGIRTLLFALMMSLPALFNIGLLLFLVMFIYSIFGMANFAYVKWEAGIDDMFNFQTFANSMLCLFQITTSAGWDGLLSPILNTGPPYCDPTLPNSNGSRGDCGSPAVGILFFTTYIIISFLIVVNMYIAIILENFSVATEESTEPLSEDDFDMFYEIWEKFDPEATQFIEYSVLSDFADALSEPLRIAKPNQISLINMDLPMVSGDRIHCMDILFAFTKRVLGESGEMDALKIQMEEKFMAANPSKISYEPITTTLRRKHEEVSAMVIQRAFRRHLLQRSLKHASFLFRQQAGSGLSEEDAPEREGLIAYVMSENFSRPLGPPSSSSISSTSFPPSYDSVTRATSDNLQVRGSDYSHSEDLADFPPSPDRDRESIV", "assay": "Binding affinity to inactivated state of human NaV1.5 channel by whole-cell patch clamp assay", "conditions": "read-out: K"}, "[24]": {"target": "Sodium channel protein type 8 subunit alpha (Homo sapiens) (UniProt Q9UQD0)", "assay": "Binding affinity to inactivated state of NaV1.6 channel (unknown origin) by whole-cell patch clamp assay", "how_it_was_run": "as §2"}, "[25]": {"target": "T2, Sodium channel protein type 9 subunit alpha", "assay": "Binding affinity to inactivated state of human NaV1.7 channel by whole-cell patch clamp assay", "how_it_was_run": "as §2"}, "[26]": {"assay": "Plasma clearance in Sprague-Dawley rat at 3 mg/kg, po and 1 mg/kg, iv", "format": "ADME, organism-based", "how_it_was_run": "(§3)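 Fasted male Sprague–Dawley rats (n = 3 per route) were dosed with 1.5 mg/mL solutions in PEG300/water or DMSO/PEG300/water, either 1.0 mg/kg iv via femoral-vein cannula or 3.0 mg/kg by oral gavage. Blood was sampled at 5 min (iv only), 15 and 30 min, and 1, 2, 4, 6 and 8 h. Plasma levels were measured by LC–MS/MS after acetonitrile protein precipitation.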"}, "[27]": {"assay": "Half life in Sprague-Dawley rat at 3 mg/kg, po and 1 mg/kg, iv", "format": "ADME, organism-based", "conditions": "in vivo", "how_it_was_run": "as §3"}, "[28]": {"test_system": "Rattus norvegicus", "assay": "Dose normalized AUC in Sprague-Dawley rat at 3 mg/kg, po", "format": "ADME, organism-based", "parameters": "dose 3 mg/kg, route oral", "conditions": "in vivo", "how_it_was_run": "as §3"}, "[29]": {"target": "T2, Sodium channel protein type 9 subunit alpha", "assay": "Inhibition of human NaV1.7 channel expressed in HEK293 cells by FRET assay", "format": "cell-based", "how_it_was_run": "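HEK293 cells stably expressing human Nav1.7. Channel block was read in a functional membrane-potential assay based on FRET between two membrane-associated dyes; IC50 determined.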"}}}
{"smiles": "O=C(N[C@H](Cc1ccccc1F)C(=O)N[C@@H]1CCc2c(F)c(F)cc(F)c2N(C2CC2)C1=O)C1CC1C(F)(F)F", "note": "(some centres undefined)", "values": [{"measurement": "Activity", "setting": "[1]", "result": "Non-toxic"}, {"measurement": "Activity", "setting": "[2]", "result": "Dose-dependent effect"}, {"measurement": "ED50", "setting": "[3]", "result": 15, "unit": "mg/kg"}, {"measurement": "Activity", "setting": "[4]", "result": 4, "unit": "%"}, {"measurement": "Activity", "setting": "[5]", "result": 1, "unit": "%"}, {"measurement": "Activity", "setting": "[6]", "result": 28, "unit": "%"}, {"measurement": "Activity", "setting": "[7]", "result": 20, "unit": "%"}, {"measurement": "Activity", "setting": "[8]", "result": 7, "unit": "%"}, {"measurement": "Activity", "setting": "[9]", "result": 55, "unit": "%"}, {"measurement": "Activity", "setting": "[10]", "result": 39, "unit": "%"}, {"measurement": "Activity", "setting": "[11]", "result": 18, "unit": "%"}, {"measurement": "Activity", "setting": "[12]", "result": 43, "unit": "%"}, {"measurement": "Activity", "setting": "[13]", "result": 62, "unit": "%"}, {"measurement": "Activity", "setting": "[14]", "result": 15, "unit": "%"}, {"measurement": "Activity", "setting": "[15]", "result": "< 50", "unit": "%"}, {"measurement": "Activity", "setting": "[16]", "result": "< 50", "unit": "%"}, {"measurement": "Activity", "setting": "[17]", "result": "< 50", "unit": "%"}, {"measurement": "Activity", "setting": "[18]", "result": "< 50", "unit": "%"}, {"measurement": "Activity", "setting": "[19]", "result": "< 50", "unit": "%"}, {"measurement": "Activity", "setting": "[20]", "result": "< 50", "unit": "%"}, {"measurement": "K", "setting": "[21]", "result": 24, "unit": "µM"}, {"measurement": "K", "setting": "[22]", "result": 3.02, "unit": "µM"}, {"measurement": "Kd", "setting": "[23]", "result": 2.38, "unit": "µM"}, {"measurement": "K", "setting": "[24]", "result": 3.88, "unit": "µM"}, {"measurement": "K", "setting": "[25]", "result": 0.44, "unit": "µM"}, {"measurement": "clearance", "setting": "[26]", "result": 43, "unit": "mL/min/kg"}, {"measurement": "half-life", "setting": "[27]", "result": 1.9, "unit": "h"}, {"measurement": "AUC/dose", "setting": "[28]", "result": 0.72, "unit": "µM·h/mg/kg"}, {"measurement": "IC50", "setting": "[29]", "result": 0.117, "unit": "µM"}]}
